The list is not random: actives were taken first. Their share in the collection is about 2.3%.
OXTR potentiate – potentiates the human oxytocin receptor response; P30559; CHO-OTR cells, Fluo-8 calcium fluorescence, potentiator mode; 0% = oxytocin EC15, 100% = EC100; activation, % at 3 µM; 0.061% of 320,000 active; AID 2445;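 active = activation above that plate's cutoff, the mean activation of tested compounds plus 3 SD, cut at about 6.6% in these data, passing the limit was not always enough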;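 also: 100% uses oxytocin at 75 nM as the full agonist control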
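Measured by – Fluo-8 calcium dye fluorescence · Test system – human OTR in CHO cells · Dosing – one concentration, 3.0 µM compound · Controls – EC15 oxytocin alone as 0%, 75 nM oxytocin as 100% · Evaluation – normalized max/min fluorescence ratio, % activation · Timing – 6 min pre-incubation, 100 s read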
V1R ag counter – activates human V1a receptor in oxytocin agonist counter-screen | CHO-V1R cells, Fluo-8 calcium fluorescence, agonist mode; 0% DMSO, 100% 3 nM vasopressin | activation, % at 3 µM | P37288 | 0.25% of 320,000 active;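 active = activation above the mean activation of all tested compounds plus 3 SD, per screening run, cut at about 20% in these data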;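 also: signal is peak over basal fluorescence ratio across a 100 second FLIPR read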
OXTR agonist – agonists of human oxytocin receptor | activation, % at 3 µM | CHO-OTR cells, Fluo-8 calcium fluorescence; normalized: DMSO 0%, oxytocin 100% | 0.32% of 320,000 active | AID 2435;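 active = activation above the mean of all tested compounds plus 3 SD, cutoff set per screening run, cut at about 20% in these data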;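 also: peak over basal fluorescence ratio from a 100 s FLIPR kinetic read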
TAAR1 ag – agonists of human TAAR1; Q96RJ0; CHO RD-HGA16 TAAR1, Fluo-8 calcium fluorescence; vehicle wells 0%, saturating PEA agonist 100%; activation, % at 3 µM; 0.99% of 360,000 active; AID 624467;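 active = activation above the mean activation of all test compounds in the run plus 3 SD, cut at about 38% in these data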
Target sequence (Q96RJ0 whole entry, looked up): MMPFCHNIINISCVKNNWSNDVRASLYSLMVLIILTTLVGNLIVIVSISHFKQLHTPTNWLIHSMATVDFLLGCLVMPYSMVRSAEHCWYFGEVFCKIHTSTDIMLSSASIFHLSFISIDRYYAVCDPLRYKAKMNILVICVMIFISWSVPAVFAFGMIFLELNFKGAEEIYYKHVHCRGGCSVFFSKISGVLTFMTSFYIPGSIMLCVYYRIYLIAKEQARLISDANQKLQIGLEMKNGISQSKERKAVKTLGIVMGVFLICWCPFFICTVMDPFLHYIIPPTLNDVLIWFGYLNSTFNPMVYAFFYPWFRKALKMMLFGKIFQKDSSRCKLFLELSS
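Assay system: CHO-derived RD-HGA16 cells with stable Gα16 and human TAAR1; timing: 17-24 h seeding, 75 min 37 °C dye, 30 min RT; read-out: % activation from peak over basal fluorescence ratio, DMSO-to-PEA scaled; measured by: kinetic Fluo-8 calcium fluorescence; benchmarks: low control DMSO, high control PEA (EC100); doses: 3 µM single concentration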
TAAR1 antag – human TAAR1 antagonism | CHO RD-HGA16 TAAR1, Fluo-8 calcium fluorescence, antagonist | inhibition, % at 3 µM | 1.5% of 360,000 active | AID 624466;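 active = inhibition above a per-plate cutoff, the mean inhibition of test compounds on that plate plus 3 SD, cut at about 49% in these data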;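 also: 0% = DMSO plus EC80 beta-PEA response and 100% = DMSO alone without agonist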
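System: RD-HGA16 CHO cells with stable hTAAR1 and Gα16 | Probe or stimulus: EC80 β-phenethylamine stimulus | Dosing: 3 µM, single point | Times: Dye loading 75 min at 37 °C, then 30 min room temperature | Measured by: Fluo-8 calcium-sensitive fluorescence | Read-out basis: % inhibition of agonist calcium response | Replicates: n of 1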
An asterisk follows results filed as active; . = not tested or not shown.

SMILES	OXTR potentiate	V1R ag counter	OXTR agonist	TAAR1 ag	TAAR1 antag
Cc1nc(C(=O)N2CCc3c([nH]c4ccccc34)C2c2cc(F)ccc2F)cs1 (centres undefined)	-4.6	5.8	-1.2	0.3	13.3
CC(C)(C)OC(=O)NCCCCCNC(=O)c1nc[nH]c1C(=O)NCCCCCNC(=O)OC(C)(C)C	-8.7	5.2	2.6	21.4	69.1*
CCN(CC)c1ccc(C(=C2C=CC(=[N+](CC)CC)C=C2)c2ccccc2)cc1	.	.	.	28.6	104.6*
O=C(c1cc(-c2cccnc2)nc2ccc(Cl)cc12)N1CCN(S(=O)(=O)c2cccs2)CC1	-4.5	3.1	2.3	9.6	51.2*
Cc1ccc(C2N=C(N)Nc3nc(=O)c4ccccc4n32)cc1 (centres undefined)	-5.0	1.1	-0.1	0.5	-42.0
Cc1ccccc1CNC(=O)c1ccccc1N(C)S(=O)(=O)c1ccccc1	-5.9	-0.8	0.2	0.7	-6.7
CCOC(=O)[C@]12CCCC=C1N(Cc1ccco1)C(=O)[C@H](CC(=O)NCc1ccc(OC)c(OC)c1)C2	.	.	.	-1.1	-10.8
O=C(Nc1cccc(Cl)c1N1CCOCC1)c1ccco1	-6.6	0.1	-0.1	-0.5	-1.2
COc1ccc(Cc2nnc(NC(=O)c3ccc(OC)c(OC)c3)s2)cc1OC	-10.8	3.3	9.9	1.4	-13.2
CCCNC(=O)COC(=O)c1ccccc1OCC(=O)Nc1ccc(Br)cc1	7.3	0.3	-0.9	1.1	-12.8
Cc1cc(=O)oc2ccc(OCC(=O)N(Cc3ccc(F)cc3)Cc3ccco3)cc12	-10.3	8.4	4.9	12.2	69.6*
COc1cccc(Nc2nc(C(N)Cc3ccc(Cl)cc3)cs2)n1 (centres undefined)	.	.	.	64.5*	55.2*
CCOC(=O)C1CCN(C(=O)C2CCC(=O)N(CC3CCCCC3)C2)CC1 (centres undefined)	-5.5	2.8	0.3	5.2	-7.8
CCN1/C(=C/C=C/c2oc3ccc4ccccc4c3[n+]2CC)Oc2ccc3ccccc3c21	-5.5	45.2*	39.4*	.	.
O=C(O)CCC(=O)N1N=C(c2cccs2)CC1c1cn(-c2ccccc2)nc1-c1ccccc1 (centres undefined)	-5.4	4.1	2.7	7.1	8.2
O=C(Nc1ccccc1)c1ccc(NCc2cccnc2)c(S(=O)(=O)N2CCOCC2)c1	-16.6	-0.5	-1.8	12.4	7.1
CC(C)CNc1ncnc2c1ncn2[C@H]1CN(Cc2cccc3ccccc23)C[C@@H](CO)O1	.	.	.	5.1	6.6
O=S(=O)(c1ccccc1F)N1CCN(c2nc(-c3cccnc3)nc3ccccc23)CC1	-2.5	0.9	-0.9	12.8	56.7*
COc1cc(OC)c(N(C)S(=O)(=O)c2cccc(C(=O)Nc3nc(C)cs3)c2)cc1Cl	-6.8	2.5	1.0	7.8	50.6*
O=C(Nc1ccccc1)Nc1ccc(-n2ccc(C(F)(F)F)n2)cc1	-17.3	9.2	4.9	11.8	57.8*
COc1cc(C(=O)Nc2ccc(-c3nnc(-c4ccco4)o3)cc2)cc(OC)c1OC	-5.8	0.3	-0.9	10.6	51.6*
COc1ccc(CCNC(=O)Cn2cnc3sc(C)c(-c4ccc(F)cc4)c3c2=O)cc1OC	-35.6	23.4*	19.8*	53.7*	11.4
CC1OC(CC(=O)O)CC2=C1C(=O)c1c(O)cccc1C2=O (centres undefined)	.	.	.	83.3*	63.2*
COc1ccc(/C=N/Nc2nc(-c3cccc(S(=O)(=O)N4CCCC4)c3)cs2)cc1OC	-9.8	-0.9	-1.4	1.0	-0.8
CCN1C(N(C)CCc2c[nH]c3ccccc23)=N[C@@H](c2cccc(C(F)(F)F)c2)C(C(=O)OC)=C1C	-10.1	6.8	22.7*	.	.
SMILES	OXTR potentiate	V1R ag counter	OXTR agonist	TAAR1 ag	TAAR1 antag
CCOP(=O)(c1ccccc1)c1nc(-c2ccccc2C)oc1N1CCCCC1 (centres undefined)	-0.5	1.3	0.9	59.6*	-11.9
COc1ccc(NC(=O)c2cc(-c3cc(Cl)ccc3OC)n[nH]2)c(OC)c1	.	.	.	2.3	53.7*
CC(C)(C)c1nnc(N/N=C/c2cc(Br)ccc2O)n(N)c1=O	-8.5	6.0	3.6	25.1	68.3*
Cn1nc(C(=O)OCC(=O)c2ccc[nH]2)c2ccccc2c1=O	-6.4	1.5	0.1	2.2	-5.2
Cc1ccc(S(=O)(=O)N(C)C)cc1NC(=O)COc1ccccc1C(=O)Nc1ccccc1	-13.6	3.8	1.6	14.0	54.8*
CCOc1ccc(CN2CCN(Cc3cc4ccccc4[nH]3)CC2CCO)cc1 (centres undefined)	.	.	.	41.7*	38.4
CSc1nnc(C)c(=O)n1COC(=O)COc1ccccc1	-5.8	0.6	-1.0	2.7	-21.5
Cc1ccc(Nc2cc(C)nn2-c2nc(C)cc(=O)[nH]2)cc1	-3.2	-1.6	-2.2	.	.
COCC(C)NS(=O)(=O)c1ccc(OC)cc1 (centres undefined)	0.0	1.7	0.5	2.6	-2.4
Fc1cccc(CCN2CCNC[C@@H]2c2ccccc2)c1	0.5	2.7	1.7	25.0	9.4
Cc1ccc(C(=O)OCC(=O)N(CCc2ccccc2)Cc2ccccc2)cc1S(=O)(=O)N1CCOCC1	-7.5	1.8	-0.5	3.7	50.0*
COc1ccc(CN(C)C(=O)c2ccc(NS(=O)(=O)c3ccc(F)cc3)cc2)c(OC)c1	-11.4	4.3	-0.1	1.8	-10.1
N#CCC(=O)Nc1ccc(C(=O)OCC(=O)c2c[nH]c3ccccc23)cc1	-3.6	2.1	1.5	43.2*	23.1
Cc1ccc(N=c2ssnc2Cl)cc1	-11.0	2.2	1.6	40.9*	16.4
CNCCNC[C@H](Cc1cccc2ccccc12)NCCc1ccccc1	-0.8	1.8	1.7	37.6*	-10.3
COc1ccc(CC(N)c2csc(NC(=O)C(c3ccccc3)c3ccccc3)n2)cc1 (centres undefined)	.	.	.	47.4*	23.0
CCN(CC)CCN(Cc1cc2cc3c(cc2[nH]c1=O)OCCO3)C(=S)NCC(C)C	-9.9	-0.1	0.4	-0.1	4.0
CCOC(=O)C1=C(C)NC(C)=C(C(=O)OCC)C1C(=O)OCC(N)=O	-1.9	0.4	0.9	0.2	-14.8
CCC(Oc1ccc2c(=O)c(-c3ccccc3OC)coc2c1)C(=O)OCc1ccccc1 (centres undefined)	-8.7	0.7	2.4	-1.3	54.9*
O=C(Nc1ccc(N2CCOCC2)cc1)Nc1ccc2nc(-c3ccco3)c(-c3ccco3)nc2c1	-3.0	1.3	-0.9	9.2	48.9*
COc1cc(/C=C(\C#N)c2nc3ccc(C)cc3[nH]2)cc([N+](=O)[O-])c1O	.	.	.	6.8	5.4
O=C(O)c1ccc2cccnc2n1	-16.2	0.4	-0.6	8.6	4.2
Nc1ccc(-c2c3ccc(=O)cc-3oc3cc(O)ccc23)cc1C(=O)O	-25.9	260.9*	291.9*	211.6*	67.8*
